In series [1] the test system is Influenza A virus. Kind of series: Antiviral activity against Influenza A virus (A/WSN/1933(H1N1)) infected in BALB/c mouse assessed as increase in mouse survival rate at 1.2 umol/kg/day administered intranasally for 5 days and measured at day 21 relative to control. The format is functional, organism-based.
The subject of series [2] is Influenza A virus. As to the kind of experiment: Antiviral activity against Influenza A virus (A/WSN/1933(H1N1)) infected in MDCK cells expressing wild type neuraminidase assessed as protection against virus-induced cytopathic effect after 48 hrs by CellTiter96 aqueous non-radioactive cell proliferation assay. The format is functional, organism-based. In outline:
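Virus at 100 TCID50 was premixed with inhibitor at varied concentrations, then added to MDCK cells (1×10^5 cells/mL). Cells were held 48 h at 37 °C under 5% CO2. Cytopathic effect was read as MTS absorbance at 490 nm after 15 min. EC50 was taken from a curve fit of percent CPE versus concentration.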

Series [3] is described as follows: Cytotoxicity against MDCK cells after 48 hrs by CellTiter96 aqueous non-radioactive cell proliferation assay. The format is cell-based, Canis lupus familiaris. The note with it: dog.
The nature of series [4]: Half life in 10 mM phosphate buffer at pH 7.4 by HPLC method. The format is physicochemical. A digest of the protocol:
(§1)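 A 20 mM DMSO stock was diluted to 1 mM in buffer (50 mM HCl/KCl pH 1.3, acetate pH 4.1, phosphate pH 7.4 at 50 or 10 mM, borate pH 9.1, glycine pH 9.2), rat plasma or […]. Mixtures were shaken at 1000 rpm, 37 °C, and sampled over time for reversed-phase HPLC (214 or 254 nm). Half-life came from a pseudo-first-order fit; remaining parent was assessed at 96 h. Three runs for ZA derivatives, single for GOC derivatives.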

The nature of series [5]: Half life in 50 mM phosphate buffer at pH 7.4 by HPLC method. The format is physicochemical. A digest of the protocol: as §1
Series [6] in a line: Metabolic stability in […] assessed as parent compound remaining after 96 hrs by HPLC method. The format is ADME, cell-free, Oryctolagus cuniculus. The note with it: rabbit, plasma; read-out: Stability.
Series [7] in a line: Chemical stability in HCl/KCl solution at pH 1.3 assessed as parent compound remaining after 96 hrs by HPLC method. The format is physicochemical. The note with it: read-out: Stability. A digest of the protocol:
as §1

A short description of series [8]: Half life in rabbit plasma by HPLC method. The format is ADME, cell-free, Oryctolagus cuniculus. In outline:
as §1

A short description of series [9]: Half life in glycine buffer at pH 9.2 by HPLC method. The format is physicochemical. In outline: as §1
The nature of series [10]: Half life in borate buffer at pH 9.1 by HPLC method. The format is physicochemical. In outline: as §1
Series [11] can be described thus: Half life in HCl/KCl solution at pH 1.3 by HPLC method. The format is physicochemical. In outline: as §1
Series [12] can be described thus: Half life in human serum at 16 mg. The format is ADME, organism-based.
Series [13] can be described thus: Drug uptake in MDCK cells at 100 uM after 48 hrs by LC-MS analysis. Conditions: dog. The format is ADME, cell-based, Canis lupus familiaris. In outline:
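MDCK cells (2.5×10^6, grown overnight) were exposed to compound at 100 µM final in 2% FBS medium for 48 h, with a DMSO mock. Cells were washed, lysed in RIPA, methanol-precipitated at −80 °C and filtered (10 kDa cutoff). Parent and hydrolysis product were quantified by LC–MS/MS against calibration curves (0.03–300 µM) spiked into mock lysate.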

Series [14] deals with Influenza A virus. Kind of series: Antiviral activity against Influenza A virus (A/WSN/1933(H1N1)) infected in BALB/c mouse assessed as protection against virus-induced infection at 48 umol/kg/day administered via oral gavage for 5 days. The format is functional, organism-based. A digest of the protocol: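 Female BALB/c mice (4–5 weeks old), 10 per group. Drug was given by oral gavage twice daily for 5 days at 48 μmol/kg/day. Intranasal challenge with 10 MLD50 of A/WSN/1933 (H1N1) 4 h after the first dose. PBS placebo on the same schedule. Survival was observed daily and compared by log-rank (Mantel–Cox) test.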

The subject of series [15] is Influenza A virus. Kind of series: Antiviral activity against Influenza A virus (A/WSN/1933(H1N1)) infected in BALB/c mouse assessed as increase in mouse survival rate at 2.4 umol/kg/day administered intranasally for 5 days and measured at day 21 relative to control. The format is functional, organism-based. In outline:
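Female BALB/c mice (4–5 weeks old), 10 per group. Drug was given by intranasal instillation twice daily for 5 days at 2.4 μmol/kg/day, with half the dose at each administration. Mice were infected intranasally with 10 MLD50 of A/WSN/1933 (H1N1) under zoletil anaesthesia, 4 h after the first dose. PBS placebo on the same schedule. Survival was followed daily and curves compared by log-rank test.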

The test system of series [16] is Influenza A virus. As to the kind of experiment: Antiviral activity against Influenza A virus (A/WSN/1933(H1N1)) infected in BALB/c mouse assessed as mouse survival rate at 1.2 umol/kg/day administered intranasally for 5 days and measured at day 21 relative to control. The format is functional. The note with it: inhaled or nasal.
The nature of series [17]: Chemical stability in acetate buffer at pH 4.1 assessed as parent compound remaining after 96 hrs by HPLC method. The format is physicochemical. The note with it: read-out: Stability. In outline: as §1
Series [18] in a line: Half life in rat plasma by HPLC method. The format is ADME, cell-free. In outline: as §1
Series [19] in a line: Half life in acetate buffer at pH 4.1 by HPLC method. The format is physicochemical. In outline:
as §1

Activity calls are given as the source filed them.

On to `CC(=O)N[C@H]1[C@H]([C@H](O)[C@H](O)CO)OC(C(=O)O)=C[C@@H]1NC(=N)N` [ZANAMIVIR], for which the result with Influenza A virus [1] was Active. Also, the EC50 (as a rule, the concentration at which the effect is half-maximal) with Influenza A virus [2] came out at 27 nM.

For the compound `CCC(CC)O[C@@H]1C=C(C(=O)O)C[C@H](N)[C@H]1NC(C)=O` [OSELTAMIVIR CARBOXYLATE], the CC50 (commonly the concentration that lowers cell viability or growth by half) at 48 h in series [3] was above 100 µM. Moreover, the EC50 in the series with Influenza A virus [2] was 16 nM.

As for `CCC(CC)O[C@@H]1C=C(C(=O)O)C[C@H](N/C(N)=N/C(=O)[C@@H](C)c2ccc3cc(OC)ccc3c2)[C@H]1NC(C)=O`, the half-life (usually how long it takes for the measured level to halve) in series [4] is 2.9 days; in series [5], 2.7 days; in series [8], above 4 days; in series [9] it was 3.39 days; in [10], 4600 min; in series [11], above 4 days. Also, the results for the remaining at 96 h in [6] and in [7] were 76% and above 75%, respectively. For the same compound, the CC50 at 48 h in [3] was above 100 µM. Also, in the series on Influenza A virus [2], the EC50 was determined as 2 nM.

As for `CC(=O)N[C@H]1[C@H]([C@H](O)[C@H](O)CO)OC(C(=O)O)=C[C@@H]1N=C(N)N` [ZANAMIVIR], the half-life in [12] was 120 to 300 min. For the same compound, the 50% cytotoxic concentration (CC50) at 48 h in [3] is above 100 µM.

`CCCCCCCC(=O)/N=C(\N)N[C@H]1CC(C(=O)O)=C[C@@H](OC(CC)CC)[C@@H]1NC(C)=O` came in with a Drug uptake in series [13] of 1225 nM. Also, the remaining at 96 h is 55% in [6] and above 75% in series [7]. The outcome in the series with Influenza A virus [14] was Active. The half-life is 4 days in series [8], 0.933 days in series [9], 1090 min in series [10] and above 4 days in [11]. In addition, the CC50 at 48 h in [3] was above 100 µM. In addition, in the series with Influenza A virus [2], the EC50 was 1 nM.

With `CCC(CC)O[C@@H]1C=C(P(=O)(O)O)C[C@H](NC(=N)N)[C@H]1NC(C)=O`, the EC50 in the series on Influenza A virus [2] worked out at 3.8 nM.

As to `CCC(CC)O[C@@H]1C=C(C(=O)O)C[C@H](NC(=N)N)[C@H]1NC(C)=O`, in [3], the CC50 at 48 h was above 100 µM. Besides, the EC50 in the series on Influenza A virus [2] amounted to 7 nM.

As to `CCCCCCCC(=O)/N=C(\N)N[C@H]1C=C(C(=O)O)O[C@@H]([C@H](O)[C@H](O)CO)[C@@H]1NC(C)=O`, the half-life in series [4] was 2.37 days; in series [5] it was 1.63 days; in series [18], 1770 min; in series [10], 1570 min; in [19] it was above 4 days; in series [11], above 4 days. Also, in the series with Influenza A virus [15], the outcome was Active. Also, the survival at 1.2 µmol/kg in the series on Influenza A virus [16] is 100%. For the same compound, the remaining at 96 h in series [17] and in [7] was above 75% each time. For the same compound, the CC50 at 48 h in [3] was above 100 µM. Further, the EC50 in the series on Influenza A virus [2] is 90 nM.

Consider `CCOC(=O)C1=C[C@@H](OC(CC)CC)[C@H](NC(C)=O)[C@@H](N)C1`, for which the outcome in the series with Influenza A virus [14] was Active.

In the case of `CCC(CC)O[C@@H]1C=C(P(=O)(O)O)C[C@H](N/C(N)=N/C(=O)CSc2ccc3ccccc3c2)[C@H]1NC(C)=O`, the EC50 in the series with Influenza A virus [2] is 0.8 nM.

Take `COc1ccc2cc([C@H](C)C(=O)/N=C(\N)N[C@H]3C=C(C(=O)O)O[C@@H]([C@H](O)[C@H](O)CO)[C@@H]3NC(C)=O)ccc2c1`: the half-life in series [4] is 2.8 days; in [18] it was 4060 min. The survival at 1.2 µmol/kg with Influenza A virus [16] came out at 70%. Also, the CC50 at 48 h in [3] is above 100 µM. In addition, the EC50 in the series with Influenza A virus [2] was 140 nM.

These data come from ChEMBL document CHEMBL4152278 (Eur J Med Chem, 2018).
